This is an account of results in ChEMBL document CHEMBL1817606, “3-benzhydryl-4-piperidones as novel neurokinin-1 receptor antagonists and their efficient synthesis” (Bioorg Med Chem, 2011).

As usually defined, the inhibition is the change of the read-out against control, counted positive when it falls. One may read the pIC50 as −log10 of the IC50, conventionally taken in molar units. A lower pIC50 goes with a large IC50.

pIC50: −log10 of the molar value. Activity calls are given as the source filed them. The calls are words filed in the database; no cut-off is given here.

The first assay relates to Cavia porcellus. The assay is described as follows: Inhibition of capsaicin-induced plasma extravasation in trachea of iv dosed guinea pig. The assay is classed as functional, organism-based.
Conditions: not given
Take `COc1ccc(Br)cc1CN1CCC(=O)C(C(c2ccc(F)cc2)c2ccc(F)cc2)C1` (racemic) [listing 1 of 2 here]: the inhibition entry is “inactive”.

For the molecule `COc1ccc(C(C)C)cc1CN1CCC(=O)C(C(c2ccccc2)c2ccccc2)C1` (racemic), the inhibition entry was “inactive”.

As for `COc1ccc(NS(C)(=O)=O)cc1CN1CCC(=O)C(C(c2ccccc2)c2ccccc2)C1` (racemic), the inhibition entry is “inactive”.

As for `COc1ccc(OC(F)(F)F)cc1CN1CCC(=O)C(C(c2ccccc2)c2ccccc2)C1` (racemic), the inhibition entry is “inactive”.

Another assay deals with T1, Substance-P receptor (Homo sapiens, UniProt P25103). The assay is described as follows: Displacement of [125I]BH-SP from human tachykinin NK1 receptor expressed in IM9 cells at 10^-7 M after 30 mins by scintillation counting. It is filed as cell-based. The note with it: IM-9. (In general: In a radioligand displacement assay an active substance lowers the binding of a labelled ligand.)
T1 sequence (P25103 whole entry): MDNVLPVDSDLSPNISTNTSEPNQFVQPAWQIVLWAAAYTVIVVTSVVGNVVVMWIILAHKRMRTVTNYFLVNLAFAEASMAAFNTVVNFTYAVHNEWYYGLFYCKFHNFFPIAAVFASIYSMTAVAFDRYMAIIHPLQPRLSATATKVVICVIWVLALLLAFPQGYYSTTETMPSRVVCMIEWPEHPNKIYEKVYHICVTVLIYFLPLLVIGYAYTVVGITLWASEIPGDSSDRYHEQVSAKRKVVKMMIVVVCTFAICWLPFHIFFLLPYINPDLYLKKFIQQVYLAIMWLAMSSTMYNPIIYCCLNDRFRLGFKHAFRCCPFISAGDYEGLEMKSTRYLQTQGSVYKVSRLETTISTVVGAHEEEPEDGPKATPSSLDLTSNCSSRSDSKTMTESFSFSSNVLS
Take `O=C1CCN(Cc2ccccc2)CC1=C(c1ccccc1)c1ccccc1`: the inhibition was -2%.

For `O=C1CCN(Cc2ccccc2)CC1C(c1ccccc1)c1ccccc1` (racemic), the inhibition worked out at 81.7%.

Take `O=C1CCN(Cc2ccccc2)CC1C(c1ccc(F)cc1)c1ccc(F)cc1` (racemic): the inhibition is 81.7%.

As to `O=C1CCN(Cc2ccccc2)CC1C(c1ccc(Cl)cc1)c1ccc(Cl)cc1` (racemic), the inhibition was determined as 81.7%.

For `O=C1CCN(CCc2ccccc2)CC1C(c1ccccc1)c1ccccc1` (racemic), the inhibition was determined as 54.3%.

As for `O=C1CCN(Cc2cc(C(F)(F)F)cc(C(F)(F)F)c2)CC1C(c1ccc(F)cc1)c1ccc(F)cc1` (racemic), the inhibition worked out at 32.9%.

As for `O=C1CCN(Cc2ccccc2)CC1C1c2ccccc2C=Cc2ccccc21` (racemic), the inhibition came out at 31.1%.

For the molecule `O=C1CCN(Cc2ccccc2)CC1C1c2ccccc2Oc2ccccc21` (racemic), the inhibition was found to be 29.8%.

With `O=C1CCNCC1C(c1ccccc1)c1ccccc1` (racemic), the inhibition was found to be 17.6%.

Regarding `O=C1CN(Cc2ccccc2)CC1C(c1ccccc1)c1ccccc1` (racemic), the inhibition was -0.6%.

`O=C1CN(Cc2ccccc2)CCC1C(c1ccccc1)c1ccccc1` (racemic): the inhibition came out at 9.7%.

In the next assay the test system is Cavia porcellus. The assay is described as follows: Inhibition of capsaicin-induced plasma extravasation in trachea of po dosed guinea pig.
Conditions: not given
It is filed as functional, organism-based.
On to `COc1ccc(Br)cc1CN1CCC(=O)C(C(c2ccc(F)cc2)c2ccc(F)cc2)C1` (racemic) [listing 1 of 2 here], for which the inhibition result is “inactive”.

Turning to `COc1ccc(C(C)C)cc1CN1CCC(=O)C(C(c2ccccc2)c2ccccc2)C1` (racemic), the inhibition entry is “inactive”.

In the case of `COc1ccc(NS(C)(=O)=O)cc1CN1CCC(=O)C(C(c2ccccc2)c2ccccc2)C1` (racemic), the inhibition entry was “inactive”.

Regarding `COc1ccc(OC(F)(F)F)cc1CN1CCC(=O)C(C(c2ccccc2)c2ccccc2)C1` (racemic), the inhibition result is “inactive”.

The target in a further assay is T1, Substance-P receptor. The assay is described as follows: Displacement of [125I]BH-SP from human tachykinin NK1 receptor expressed in IM9 cells after 30 mins by scintillation counting. The assay is classed as cell-based, IM-9.
Conditions: not given
In a few lines:
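Membranes from IM-9 cells grown 3 days, homogenized in 50 mM Tris-HCl pH 7.4 with NaCl, KCl, EDTA and protease inhibitors, spun at 40,000g for 20 min, then resuspended in a Tris buffer with 0.02% BSA and 3 mM MnCl2. Nonspecific binding was defined with 2 × 10^-6 M SP. Bound ligand was collected on GF/C filters, washed three times and counted.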
`O=C1CCN(Cc2ccccc2)CC1C(c1ccccc1)c1ccccc1` (racemic) had a pIC50 of 7.01.

`O=C1CCN(Cc2ccccc2)CC1C(c1ccc(F)cc1)c1ccc(F)cc1` (racemic) showed a pIC50 of 7.01.

In the case of `O=C1CCN(Cc2ccccc2)CC1C(c1ccc(Cl)cc1)c1ccc(Cl)cc1` (racemic), the pIC50 is 7.01.

In turn, `O=C1CCN(Cc2ccccc2O)CC1C(c1ccc(F)cc1)c1ccc(F)cc1` (racemic) showed a pIC50 of 6.55.

Consider `COc1ccccc1CN1CCC(=O)C(C(c2ccc(F)cc2)c2ccc(F)cc2)C1` (racemic), for which the pIC50 is 8.18.

The molecule `COc1cccc(CN2CCC(=O)C(C(c3ccc(F)cc3)c3ccc(F)cc3)C2)c1` (racemic) showed a pIC50 of 7.51.

The molecule `COc1ccc(CN2CCC(=O)C(C(c3ccc(F)cc3)c3ccc(F)cc3)C2)cc1` (racemic) had a pIC50 of 7.11.

The molecule `O=C1CCN(Cc2ccccc2C(F)(F)F)CC1C(c1ccc(F)cc1)c1ccc(F)cc1` (racemic) showed a pIC50 of 8.31.

Molecule `O=C1CCN(Cc2cccc(C(F)(F)F)c2)CC1C(c1ccc(F)cc1)c1ccc(F)cc1` (racemic) had a pIC50 of 6.57.

`O=C1CCN(Cc2ccc(C(F)(F)F)cc2)CC1C(c1ccc(F)cc1)c1ccc(F)cc1` (racemic) gave a pIC50 of 6.66.

The molecule `O=C1CCN(Cc2ccccc2F)CC1C(c1ccc(F)cc1)c1ccc(F)cc1` (racemic) gave a pIC50 of 7.34.

Molecule `N#Cc1ccccc1CN1CCC(=O)C(C(c2ccc(F)cc2)c2ccc(F)cc2)C1` (racemic) showed a pIC50 of 8.21.

Consider `O=C1CCN(Cc2ccccc2[N+](=O)[O-])CC1C(c1ccc(F)cc1)c1ccc(F)cc1` (racemic), for which the pIC50 is 7.74.

`O=C1CCN(Cc2ccccc2-c2ccccc2)CC1C(c1ccc(F)cc1)c1ccc(F)cc1` (racemic): the pIC50 was 7.85.

Molecule `COc1cccc(CN2CCC(=O)C(C(c3ccc(F)cc3)c3ccc(F)cc3)C2)c1OC` (racemic) gave a negative logarithm of the IC50 (pIC50) of 7.26.

Molecule `COc1ccc(CN2CCC(=O)C(C(c3ccc(F)cc3)c3ccc(F)cc3)C2)c(OC)c1` (racemic) had a pIC50 of 8.02.

Take `COc1ccc(OC)c(CN2CCC(=O)C(C(c3ccc(F)cc3)c3ccc(F)cc3)C2)c1` (racemic): the pIC50 is 8.51.

In the case of `COc1cccc(OC)c1CN1CCC(=O)C(C(c2ccc(F)cc2)c2ccc(F)cc2)C1` (racemic), the pIC50 is 8.64.

Take `COc1ccc(F)cc1CN1CCC(=O)C(C(c2ccc(F)cc2)c2ccc(F)cc2)C1` (racemic): the pIC50 was 8.40.

Take `COc1ccc(Br)cc1CN1CCC(=O)C(C(c2ccc(F)cc2)c2ccc(F)cc2)C1` (racemic) [listing 2 of 2 here]: the pIC50 was 8.96.

As to `COc1ccc(OC(F)(F)F)cc1CN1CCC(=O)C(C(c2ccc(F)cc2)c2ccc(F)cc2)C1` (racemic), the pIC50 is 9.09.

Turning to `COc1ccc([N+](=O)[O-])cc1CN1CCC(=O)C(C(c2ccccc2)c2ccccc2)C1` (racemic), the pIC50 is 8.59.

As to `COc1ccc(NC(C)=O)cc1CN1CCC(=O)C(C(c2ccccc2)c2ccccc2)C1` (racemic), the pIC50 is 7.82.

In turn, `COc1ccc(N)cc1CN1CCC(=O)C(C(c2ccccc2)c2ccccc2)C1` (racemic) gave a pIC50 of 8.23.

With `COc1ccc(Br)cc1CN1CCC(=O)C(C(c2ccc(F)cc2)c2ccc(F)cc2)C1` (single isomer, unassigned; (+)), the pIC50 is 8.82.
